One may read the IC50 as the concentration needed to halve the response being measured.

In the test the target is Aldo-keto reductase family 1 member B1 (Sus scrofa, UniProt P80276). Briefly: Inhibition of pig kidney aldose reductase (ALR2). The procedure, abridged:
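Enzyme prepared from pig kidney and assayed in vitro following a previously published method. Inhibition read spectrophotometrically at 340 nm; IC50 values reported. Tolrestat served as positive control.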
Consider `O=C(O)CCC(=O)NCCc1ccc(F)cc1`, for which the 50% inhibitory concentration (IC50) was 94 µM. This lies in the double-digit micromolar range.
As to `O=C(O)/C=C/C(=O)NCc1ccccc1`, the IC50 is 150 µM. Compared with the last molecule, the IC50 is about 1.6-fold higher.
Regarding `COc1ccc(CCNC(=O)CCC(=O)O)cc1`, the IC50 was 170 µM.
Take `O=C(O)CCCC(=O)NCCc1ccc(Br)cc1`: the concentration for half-maximal inhibition (IC50) was found to be 110 µM.
For `CC(=O)NCCc1ccc(O)cc1`, the IC50 was 160 µM.
`CCCCCCCCCC(=O)NCCc1ccc(O)cc1`: half-maximal inhibition (IC50) was put at 110 µM.
For the molecule `COc1ccc(CCNC(=O)c2ccccc2C(=O)O)cc1`, the half-inhibitory concentration (IC50) came to 177 µM. Compared with the last molecule, the IC50 is about 1.6-fold higher.
Under `O=C(O)c1ccccc1C(=O)NCc1ccccc1` stands 180 µM; under `O=C(O)CCC(=O)NCc1ccccc1`, 141 µM.
`CCCCCCCCCCCC(=O)NCCc1ccc(O)cc1` came in with an IC50 of 110 µM.
With `O=C(NCCc1ccc(O)cc1)c1ccccc1`, the midpoint of inhibition, the IC50, lay at 160 µM.
For the molecule `O=C(O)/C=C/C(=O)NCCc1ccc(F)cc1`, the 50% inhibitory concentration (IC50) worked out at 75 µM. Compared with the last molecule, the IC50 is about 2.1-fold lower.
For the molecule `O=C(O)/C=C/C(=O)NCCc1ccc(Br)cc1`, the IC50 was determined as 99 µM.
Under `O=C(O)c1ccccc1C(=O)NCCc1ccc(Br)cc1` stands 81 µM; under `O=C(O)c1ccccc1C(=O)NCCc1ccccc1`, 88 µM.
For the molecule `O=C(O)/C=C/C(=O)NCCc1ccccc1`, the IC50 came to 73 µM.
`O=C(O)CCC(=O)NCCc1ccccc1` displayed an IC50 of 78 µM.
`O=C(O)/C=C/C(=O)n1ccc2ccccc21` registered an IC50 of 37 µM.
The molecule `O=C(O)CCC(=O)Nc1ccccc1` showed an IC50 of 192 µM. This IC50 lies about 5.2-fold higher than the previous one.
Molecule `O=C(O)CCC(=O)NCCc1ccc(Br)cc1` showed an IC50 of 94 µM.
With `O=C(O)c1ccccc1C(=O)NCCc1ccc(Cl)cc1`, half-maximal inhibition (IC50) was put at 203 µM.
Under `O=C(O)c1ccccc1C(=O)NCCc1ccc(O)cc1` stands 340 µM; under `O=C(O)CCCC(=O)NCc1ccccc1`, 133 µM.
For `COc1cc(C(=O)NCCc2ccc(O)cc2)cc(OC)c1OC` the value was 100 µM; for `O=C(O)CCCC(=O)NCCc1ccc(F)cc1`, 76 µM.
For `O=C(O)c1ccccc1C(=O)N1CCc2ccccc21` the value was 95 µM; for `O=C(O)CCC(=O)NCCc1ccc(O)cc1`, 390 µM.
`O=C(O)/C=C/C(=O)NCCc1ccc(Cl)cc1`: the half-maximal inhibitory concentration (IC50) turned out to be 112 µM.
`O=C(O)c1ccccc1C(=O)n1ccc2ccccc21`: the half-maximal inhibitory concentration (IC50) stood at 30 µM.
Under `O=C(O)c1ccccc1C(=O)NCCc1ccc(F)cc1` stands 88 µM; under `O=C(O)CCC(=O)NCCc1ccc(Cl)cc1`, 99 µM; under `O=C(O)CCCC(=O)NCCc1ccc(Cl)cc1`, 154 µM.
On to `COc1ccc(CCNC(=O)/C=C/C(=O)O)cc1`, for which the half-inhibitory concentration (IC50) was determined as 155 µM. The IC50 values of the last two molecules are within 1.5-fold of each other.
For `O=C(O)CCCC(=O)NCCc1ccccc1` the value was 104 µM; for `O=C(O)/C=C/C(=O)NCCc1ccc(O)cc1`, 80 µM; for `O=C(O)/C=C/C(=O)Nc1ccccc1`, 182 µM.
For `O=C(O)CCC(=O)n1ccc2c(O)cccc21` the value was 7.4 µM; for `O=C(O)/C=C/C(=O)N1CCc2ccccc21`, 40 µM; for `CCCCCCCCCCCCCCCC(=O)NCCc1ccc(O)cc1`, 150 µM.
For `COc1ccc(CCNC(=O)CCCC(=O)O)cc1`, the midpoint of inhibition, the IC50, lay at 185 µM.
For `O=C(O)CCCC(=O)Nc1ccccc1`, the IC50 was 440 µM.
Under `O=C(O)CCC(=O)n1ccc2ccccc21` stands 24 µM; under `O=C(O)CCC(=O)N1CCc2ccccc21`, 102 µM.
Regarding `CCCCC(=O)NCCc1ccc(O)cc1`, the IC50 was 130 µM.
For `CCCCCCCC(=O)NCCc1ccc(O)cc1` the value was 120 µM; for `CCC(C)C(=O)NCCc1ccc(O)cc1` (stereo not drawn), 1800 µM; for `O=C(O)c1ccccc1C(=O)Nc1ccccc1`, 227 µM.
Under `COc1ccc2c(C(=S)N(C)CC(=O)O)cccc2c1C(F)(F)F` [TOLRESTAT] stands 16 µM.
